Reference: ChEMBL document CHEMBL1146569, “The pterocellins, novel bioactive alkaloids from the marine bryozoan Pterocella vesiculosa” (J Nat Prod, 2003)

Experiments:
SNB-19 = assay: Growth inhibition of human SNB19 cells; type: functional
MOLT-4 = assay: Growth inhibition of human MOLT4 cells; type: functional
NCI-H226 = assay: Growth inhibition of human NCI-H226 cells; type: functional
OVCAR-3 = assay: Growth inhibition of human OVCAR-3 cells; type: functional
K562 = assay: Growth inhibition of human K562 cells; type: functional
SK-OV-3 = assay: Growth inhibition of human SKOV3 cells; type: functional
NCI-H23 = assay: Growth inhibition of human NCI-H23 cells; type: functional
NCI-H460 = assay: Growth inhibition of human NCI-H460 cells; type: functional
HT-29 = assay: Growth inhibition of human HT-29 cells; type: functional
CCRF-CEM = assay: Growth inhibition of human CCRF-CEM cells; type: functional
Escherichia coli = assay: Antimicrobial activity against Escherichia coli assessed per disk; type: functional
HCC 2998 = assay: Growth inhibition of human HCC2998 cells; type: functional
SF-295 = assay: Growth inhibition of human SF295 cells; type: functional
[1] = Growth inhibition of human Hs 578T cells; type: functional
SF-268 = assay: Growth inhibition of human SF268 cells; type: functional
UACC-62 = assay: Growth inhibition of human UACC62 cells; type: functional
NCI-H322M = assay: Growth inhibition of human NCI-H322M cells; type: functional
U-251 = assay: Growth inhibition of human U251 cells; type: functional
OVCAR-8 = assay: Growth inhibition of human OVCAR8 cells; type: functional
SK-MEL-2 = assay: Growth inhibition of human SK-MEL-2 cells; type: functional
DU-145 = assay: Growth inhibition of human DU145 cells; type: functional
T47D = assay: Growth inhibition of human T47D cells; type: functional
[2] = Cytotoxicity against african green monkey BSC1 cells at 40 ug/disk; type: cell-based; conditions: chlorocebus aethiops, bsc-1
Summary of the method: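 BSC-1 cells (ATCC CCL 26), a line derived from African green monkey kidney, are the host cells of the combined antiviral/cytotoxicity assay. Cytotoxicity is scored on these cells within that assay.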

HOP-62 = assay: Growth inhibition of human HOP62 cells; type: functional
OVCAR-4 = assay: Growth inhibition of human OVCAR4 cells; type: functional
UACC-257 = assay: Growth inhibition of human UACC257 cells; type: functional
SK-MEL-28 = assay: Growth inhibition of human SK-MEL-28 cells; type: functional
CAKI-1 = assay: Growth inhibition of human Caki1 cells; type: functional
EKVX = assay: Growth inhibition of human EKVX cells; type: functional
KM12 = assay: Growth inhibition of human KM12 cells; type: functional
786-0 = assay: Growth inhibition of human 786-0 cells; type: functional
HCT-116 = assay: Growth inhibition of human HCT116 cells; type: functional
SR = assay: Growth inhibition of human SR cells; type: functional
[3] = Growth inhibition of human […] cells; type: functional
OVCAR-5 = assay: Growth inhibition of human OVCAR5 cells; type: functional
HOP-92 = assay: Growth inhibition of human HOP92 cells; type: functional
IGROV-1 = assay: Growth inhibition of human IGROV1 cells; type: functional
M14 = assay: Growth inhibition of human M14 cells; type: functional
BT-549 = assay: Growth inhibition of human BT549 cells; type: functional
TK-10 = assay: Growth inhibition of human TK10 cells; type: functional
NCI/ADR-RES = assay: Growth inhibition of human NCI/ADR-RES cells; type: functional
Malme-3M = assay: Growth inhibition of human MALME-3M cells; type: functional
SF-539 = assay: Growth inhibition of human SF539 cells; type: functional
[4] = test system: Trichophyton mentagrophytes; assay: Antimicrobial activity against Trichophyton mentagrophytes assessed per disk; type: functional
[5] = read-out: LC50 (the source's name)

Compound: COc1cn2c(cc1=O)C(=O)c1ccnc(CC(C)C)c1-2 [PTEROCELLIN A]
- GI50 (SNB-19): 2.9 µM
- TGI (SNB-19): 11.4 µM
- CC50 (SNB-19; [5]): 60 µM
- GI50 (MOLT-4): 3.5 µM
- LC50 (concentration killing 50% of cells) (MOLT-4): > 100 µM
- TGI (MOLT-4): > 100 µM
- GI50 (NCI-H226): 1.7 µM
- TGI (NCI-H226): 3.5 µM
- CC50 (NCI-H226; [5]): 7.4 µM
- GI50 (OVCAR-3): 1.5 µM
- TGI (OVCAR-3): 4.6 µM
- CC50 (OVCAR-3; [5]): 19.3 µM
- GI50 (K562): 3 µM
- LC50 (concentration killing 50% of cells) (K562): > 100 µM
- TGI (K562): > 100 µM
- GI50 (SK-OV-3): 6.1 µM
- TGI (SK-OV-3): 21.9 µM
- CC50 (SK-OV-3; [5]): 59.2 µM
- GI50 (NCI-H23): 0.3 µM
- LC50 (concentration causing 50% net cell kill) (NCI-H23): 6.1 µM
- TGI (NCI-H23): 1 µM
- GI50 (NCI-H460): 0.8 µM
- LC50 (concentration causing 50% cell kill) (NCI-H460): 7.1 µM
- TGI (NCI-H460): 2.6 µM
- GI50 (HT-29): 1.3 µM
- LC50 (HT-29): > 100 µM
- TGI (HT-29): 7.2 µM
- GI50 (CCRF-CEM): 0.05 µM
- TGI (CCRF-CEM): 0.8 µM
- CC50 (CCRF-CEM; [5]): > 100 µM
- MIC (Escherichia coli): >60 µg
- GI50 (HCC 2998): 1.6 µM
- LC50 (concentration killing 50% of cells) (HCC 2998): 6 µM
- TGI (HCC 2998): 3.1 µM
- GI50 (SF-295): 1.3 µM
- LC50 (concentration killing 50% of starting cells) (SF-295): 5.2 µM
- TGI (SF-295): 2.6 µM
- GI50 [1]: 6.3 µM
- TGI [1]: > 100 µM
- CC50 [1, 5]: > 100 µM
- GI50 (SF-268): 2.1 µM
- LC50 (concentration killing 50% of cells) (SF-268): 26.7 µM
- TGI (SF-268): 6.7 µM
- GI50 (UACC-62): 1.4 µM
- LC50 (50% cell kill) (UACC-62): 6 µM
- TGI (UACC-62): 2.9 µM
- GI50 (NCI-H322M): 1.6 µM
- LC50 (concentration killing 50% of cells) (NCI-H322M): 5.6 µM
- TGI (NCI-H322M): 3 µM
- GI50 (U-251): 2.2 µM
- TGI (U-251): 7.5 µM
- CC50 (U-251; [5]): 42.5 µM
- GI50 (OVCAR-8): 2.2 µM
- TGI (OVCAR-8): 17.6 µM
- CC50 (OVCAR-8; [5]): > 100 µM
- GI50 (SK-MEL-2): 1.9 µM
- TGI (SK-MEL-2): 3.4 µM
- CC50 (SK-MEL-2; [5]): 6.3 µM
- GI50 (DU-145): 0.7 µM
- TGI (DU-145): 2 µM
- CC50 (DU-145; [5]): 4.7 µM
- GI50 (T47D): 1.8 µM
- TGI (T47D): 6.5 µM
- CC50 (T47D; [5]): > 100 µM
- Activity [2]: Toxic
- GI50 (HOP-62): 1.7 µM
- TGI (HOP-62): 3.1 µM
- CC50 (HOP-62; [5]): 5.6 µM
- GI50 (OVCAR-4): 1.7 µM
- LC50 (OVCAR-4): 7.6 µM
- TGI (OVCAR-4): 3.6 µM
- GI50 (UACC-257): 1.1 µM
- TGI (UACC-257): 3 µM
- CC50 (UACC-257; [5]): 7.9 µM
- GI50 (SK-MEL-28): 1.9 µM
- TGI (SK-MEL-28): 4.2 µM
- CC50 (SK-MEL-28; [5]): 9.3 µM
- GI50 (CAKI-1): 2.1 µM
- TGI (CAKI-1): 4.6 µM
- CC50 (CAKI-1; [5]): 11.1 µM
- GI50 (EKVX): 2.1 µM
- TGI (EKVX): 5.8 µM
- CC50 (EKVX; [5]): 23.6 µM
- GI50 (KM12): 1.6 µM
- TGI (KM12): 3.4 µM
- CC50 (KM12; [5]): 7.3 µM
- GI50 (786-0): 1.3 µM
- LC50 (concentration killing 50% of cells) (786-0): 24.4 µM
- TGI (786-0): 4.7 µM
- GI50 (HCT-116): 1.1 µM
- LC50 (HCT-116): 11.2 µM
- TGI (HCT-116): 2.5 µM
- GI50 (SR): 2 µM
- TGI (SR): > 100 µM
- CC50 (SR; [5]): > 100 µM
- GI50 [3]: 1.7 µM
- TGI [3]: 4.2 µM
- CC50 [3, 5]: > 100 µM
- GI50 (OVCAR-5): 2 µM
- TGI (OVCAR-5): 3.4 µM
- CC50 (OVCAR-5; [5]): 5.6 µM
- GI50 (HOP-92): 2.2 µM
- TGI (HOP-92): 4.9 µM
- CC50 (HOP-92; [5]): 14.1 µM
- GI50 (IGROV-1): 2.1 µM
- TGI (IGROV-1): 5.4 µM
- CC50 (IGROV-1; [5]): 18.4 µM
- GI50 (M14): 0.2 µM
- LC50 (concentration killing 50% of cells) (M14): 4.6 µM
- TGI (M14): 0.8 µM
- GI50 (BT-549): 1.7 µM
- TGI (BT-549): 4 µM
- CC50 (BT-549; [5]): 9.3 µM
- GI50 (TK-10): 3.1 µM
- TGI (TK-10): 6.8 µM
- CC50 (TK-10; [5]): 23.1 µM
- GI50 (NCI/ADR-RES): 2.1 µM
- TGI (NCI/ADR-RES): 4.9 µM
- CC50 (NCI/ADR-RES; [5]): > 100 µM
- GI50 (Malme-3M): 0.1 µM
- TGI (Malme-3M): 0.3 µM
- CC50 (Malme-3M; [5]): 0.8 µM
- GI50 (SF-539): 1.8 µM
- TGI (SF-539): 3.6 µM
- CC50 (SF-539; [5]): 7.1 µM
- MIC [4]: 3.9 µg
